In PubChem BioAssay AID2170 (The Scripps Research Institute Molecular Screening Center, 2009) one finds inhibition data, which are given here for 57 compounds.

Molecules are shown by their SMILES. The whole screen tested about 2,400 compounds, of which about 660 (28%) were called active. Not all results are given here. A number with no mark means an inactive call.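 How the source made its calls: active means mean inhibition over replicate wells above the hit cutoff set for the earlier primary screen (cut at about 29% in these data); inactive means the rest.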

For the assay, the system named is M18 aspartyl aminopeptidase (Plasmodium falciparum 3D7). Kind of assay: inhibition of P. falciparum M18 aminopeptidase – biochemical, QFRET, recombinant enzyme, triplicate, confirmation (AID 2170).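 Further: 0% = median of test compound wells and 100% = 2 mM ZnCl2.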 The following applies: recombinant PfM18AAP, H-Glu-NHMec fluorogenic cleavage; at 7.35 µM; hits give high values. A digest of the protocol: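 Assay system: recombinant PFM18AAP enzyme / Input: 5 µg/mL enzyme before substrate / Buffer or medium: Cobalt-containing Tris buffer with BSA / Reagent: H-Glu-NHMec substrate, 100 µM stock / Timing: 30 min pre-incubation, then 90 min reaction, 25 °C / Technique: released NHMec fluorescence / Read-out basis: % inhibition of fluorescence increase over 90 min / Controls: ZnCl2 inhibitor control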
For `Cc1nccn1CC(=O)N/N=C/c1ccc(O)c(O)c1`, the inhibition (as a rule, the drop in the measured response relative to a control, in per cent) was 58.4% (active).

Take `CNC(=S)NNC(=O)c1ccc(N(C)C)cc1`: the inhibition is 12.2%.

In the case of `Cn1sc(=O)c2cc(S(=O)(=O)NC3CC3)ccc21`, the inhibition was -11.8%. As to `Cc1ccc2nc(-c3cccc(Br)c3)cc(C(=O)Nn3cnnc3)c2c1`, the inhibition was 63.4% (active).

For the compound `COc1ccc(N/C=C(\C2OC(=O)c3ccccc32)[N+](=O)[O-])cc1` (configuration not stated), the inhibition was -36.7%. For `COc1c(O)ccc2c1CN1CCc3cc4c(cc3C1C2)OCO4` (configuration not stated), the inhibition is 9.45%. Take `Cc1ccc(Cl)cc1-c1ccc(/C=N/n2cnnc2)o1`: the inhibition was -18.6%.

For the compound `CC1CCN(C(=O)c2ccc3c(c2)NC(=O)CN3)CC1`, the inhibition is -7.91%. As to `CC1(C)CC(=O)C/C(=N\NC(=O)c2cccs2)C1`, the inhibition was 3.68%. With `O=C(O)CCn1c(O)c(C=C2N=c3ccccc3=N2)sc1=S` the figure was -42.5%; with `COc1cc(S(=O)(=O)Nc2ncn[nH]2)ccc1Cl`, 34.1% (active). Next, `O=C(Nn1cnnc1)c1cc(Cl)ccc1Cl`: 55.1% (active); `CCn1ccnc1CNC(=O)CC1C(=O)NCCN1Cc1ccc(F)cc1Cl` (configuration not stated): -24.5%. As for `O=C(Nc1ccccc1Cl)Nn1cnnc1`, the inhibition was 65.9% (active). With `Cc1ccc(S(=O)(=O)N/N=C\c2cc3c(cc2[N+](=O)[O-])OCO3)cc1` the figure was -7.72%; with `CC(C)(C)C(=O)OCc1nc(-c2ccc(O)c(O)c2)cs1`, 53.5% (active); with `CCN(CC)c1ccc2oc(=O)c(C)nc2c1`, 27.1%.

Take `CCOC(=O)NNc1cc(C(F)(F)F)ccn1`: the inhibition is 28.2% (active).

Consider `Cc1cc(-c2ccc(/C=N/n3cnnc3)o2)c([N+](=O)[O-])cc1C`, for which the inhibition was 0.8%. Regarding `COc1cccc2cc(-c3cc(=O)oc4cc(C)c(O)cc34)oc12`, the inhibition is -27.8%. With `O=C(CO/N=C/c1ccccc1O)NNC(=O)c1ccccc1Cl` the figure was 42.3% (active). As to `Cc1cc2nc3c(=O)n(Cc4ccccc4)c(=O)[nH]c3nc2cc1N`, the inhibition was 7.01%. For `O=C(CSC(=S)N1CCOCC1)c1cc(Br)cc(Br)c1O`, the inhibition was -45.7%. `Oc1cccc(/C=N/Nc2ccc(Cl)nn2)c1O`: the inhibition was 20.8%. With `c1ccc2c(c1)OCC(c1nn3cnnc3s1)O2` (configuration not stated) the figure was -28.2%; with `c1ccc2sc(NN=C3CCCC3)nc2c1`, -44.4%. Turning to `S=c1[nH]nc2c3c4c(sc3ncn12)CCCC4`, the inhibition was -11.8%. As to `Cc1ccc(C)c(NC(=O)NNC(=O)c2ccc3ccccc3c2O)c1`, the inhibition was 4.3%. Take `CCOCCCNC(=O)c1ccc(CS(=O)(=O)c2cccc(C(F)(F)F)c2)o1`: the inhibition is -29.5%.

Consider `CCN1/C(=C/C(=S)Nc2ccccc2)Sc2ccccc21`, for which the inhibition was 0.1%. As to `NC(=O)c1c(Nc2nc3c(F)cccc3s2)sc2c1CCCC2`, the inhibition was -18.3%. With `O=C(CC(n1cncn1)C(Cl)(Cl)Cl)c1ccc([N+](=O)[O-])cc1` (configuration not stated), the inhibition is -9.53%. Regarding `COc1cc(/C=C2/C(=O)NN(c3cccc(Cl)c3)C2=O)cc(Br)c1O`, the inhibition was 12.9%. Consider `N#CCC(=O)N/N=C/c1ccc(SCC(=O)Nc2ccccc2)o1`, for which the inhibition is -37.9%. For `O=c1nc(N/N=C/c2ccco2)cn[nH]1`, the inhibition is 18.9%. Consider `Cc1nc2nc[nH]n2c(=O)c1C/C=C/c1ccccc1`, for which the inhibition was 50.7% (active). `CC(C)(C)NC(=O)C(c1ccncc1)N(C(=O)CNC(=O)c1ccco1)c1ccc2c(c1)OCO2` (configuration not stated): the inhibition was -44.5%. With `O=C(CSc1ncn[nH]1)Nc1ccnc2ccccc12`, the inhibition is 8.46%. With `CC(/C=C/C1(O)C(C)CC(=O)CC1(C)C)OC1OC(CO)C(O)C(O)C1O` (configuration not stated) the figure was 11.3%; with `Cc1cc2c(C)nc(N/N=C/c3ccccc3)nc2o1`, -42.8%; with `O=C1CCCCN1CCCC(=O)N1CCCC(Nc2ccc(F)cc2)C1` (configuration not stated), -33.7%. As to `COc1cc(/C=N/NC(=S)Nc2cccnc2)cc(OC)c1O`, the inhibition was 35.5% (active).

On to `CCOc1ccc(C2C3=C(CCCC3=O)N(CC(=O)O)C3=C2C(=O)CCC3)cc1`, for which the inhibition is -43.7%. For the compound `O=C(NNC(=O)c1ccco1)Nc1ccccc1`, the inhibition is 17.1%.

As to `O=C(Nc1cccc([N+](=O)[O-])c1)Nn1cnnc1`, the inhibition was 64.6% (active). For `Cc1cc(/C=N/Nc2ccc([N+](=O)[O-])cn2)c(C)n1-c1cccc(C(=O)O)c1`, the inhibition was -23.4%. As for `NC(=O)c1c(NC(=O)CSc2nnc(-c3ccco3)n2N)sc2c1CCCC2`, the inhibition is -70.9%. Next, `O=C(CN1CCN(S(=O)(=O)c2cc(Cl)ccc2Cl)CC1)c1ccc(O)c(O)c1`: 31.5% (active). Turning to `COc1cc(/C=N/Nc2nn3cnnc3c3ccccc23)cc(OC)c1OC`, the inhibition was -33.8%. For the compound `Cc1cc(C)nc(NNC2=CC(=O)CC(C)(C)C2)n1`, the inhibition was 44.3% (active).

For the compound `O=C(Cn1c[n+](CC(=O)c2ccc([N+](=O)[O-])cc2)cn1)c1ccc([N+](=O)[O-])cc1`, the inhibition was 14%. Regarding `CCn1c(CNS(=O)(=O)c2ccc(Cl)cc2)n[nH]c1=S`, the inhibition was -0.52%. As to `COc1cc(/C=N\Nc2ccc([N+](=O)[O-])cn2)ccc1OCC(=O)O`, the inhibition is -18%. For the compound `CC(OC(=O)c1ccc2noc(-c3ccccc3)c2c1)C(N)=O` (configuration not stated), the inhibition is -28.2%. Next, `CCOc1ccc(-n2c(O)c(/C=N/Nc3nnc(C)c(=O)[nH]3)c3ccccc3c2=O)cc1`: 12.4%; `COc1ccc(/C=N/Nc2nc3ccccc3o2)cc1OC`: -38.4%; `O=C(CSc1ncn[nH]1)Nc1nc(-c2cccc([N+](=O)[O-])c2)cs1`: 36.5% (active).
